Paper PMC6130785 (ACS Omega, 2018)

Assays:
PIKFYVE [1] = biological target: T1, PIKFYVE (Homo sapiens, UniProt Q9Y2I7); assay: Lipid kinase competition assay; assay type: binding; details: Table 2 / Figure 3 compound series, standard dose-response curve
Summary of the method: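 Competition binding: biotinylated kinase-specific control ligand on streptavidin magnetic beads formed affinity resin. DNA-tagged PIKFYVE, liganded beads and test compound were combined. Bound kinase was eluted and quantified by qPCR of its DNA tag. Kinase amount was plotted against test compound concentration, and Kd was fitted to a standard dose–response curve using the Hill equation.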

PIKFYVE [2] = biological target: T1, PIKFYVE; assay: PIKFYVE inhibition assay; assay type: biochemical

T1 sequence (Q9Y2I7 whole entry): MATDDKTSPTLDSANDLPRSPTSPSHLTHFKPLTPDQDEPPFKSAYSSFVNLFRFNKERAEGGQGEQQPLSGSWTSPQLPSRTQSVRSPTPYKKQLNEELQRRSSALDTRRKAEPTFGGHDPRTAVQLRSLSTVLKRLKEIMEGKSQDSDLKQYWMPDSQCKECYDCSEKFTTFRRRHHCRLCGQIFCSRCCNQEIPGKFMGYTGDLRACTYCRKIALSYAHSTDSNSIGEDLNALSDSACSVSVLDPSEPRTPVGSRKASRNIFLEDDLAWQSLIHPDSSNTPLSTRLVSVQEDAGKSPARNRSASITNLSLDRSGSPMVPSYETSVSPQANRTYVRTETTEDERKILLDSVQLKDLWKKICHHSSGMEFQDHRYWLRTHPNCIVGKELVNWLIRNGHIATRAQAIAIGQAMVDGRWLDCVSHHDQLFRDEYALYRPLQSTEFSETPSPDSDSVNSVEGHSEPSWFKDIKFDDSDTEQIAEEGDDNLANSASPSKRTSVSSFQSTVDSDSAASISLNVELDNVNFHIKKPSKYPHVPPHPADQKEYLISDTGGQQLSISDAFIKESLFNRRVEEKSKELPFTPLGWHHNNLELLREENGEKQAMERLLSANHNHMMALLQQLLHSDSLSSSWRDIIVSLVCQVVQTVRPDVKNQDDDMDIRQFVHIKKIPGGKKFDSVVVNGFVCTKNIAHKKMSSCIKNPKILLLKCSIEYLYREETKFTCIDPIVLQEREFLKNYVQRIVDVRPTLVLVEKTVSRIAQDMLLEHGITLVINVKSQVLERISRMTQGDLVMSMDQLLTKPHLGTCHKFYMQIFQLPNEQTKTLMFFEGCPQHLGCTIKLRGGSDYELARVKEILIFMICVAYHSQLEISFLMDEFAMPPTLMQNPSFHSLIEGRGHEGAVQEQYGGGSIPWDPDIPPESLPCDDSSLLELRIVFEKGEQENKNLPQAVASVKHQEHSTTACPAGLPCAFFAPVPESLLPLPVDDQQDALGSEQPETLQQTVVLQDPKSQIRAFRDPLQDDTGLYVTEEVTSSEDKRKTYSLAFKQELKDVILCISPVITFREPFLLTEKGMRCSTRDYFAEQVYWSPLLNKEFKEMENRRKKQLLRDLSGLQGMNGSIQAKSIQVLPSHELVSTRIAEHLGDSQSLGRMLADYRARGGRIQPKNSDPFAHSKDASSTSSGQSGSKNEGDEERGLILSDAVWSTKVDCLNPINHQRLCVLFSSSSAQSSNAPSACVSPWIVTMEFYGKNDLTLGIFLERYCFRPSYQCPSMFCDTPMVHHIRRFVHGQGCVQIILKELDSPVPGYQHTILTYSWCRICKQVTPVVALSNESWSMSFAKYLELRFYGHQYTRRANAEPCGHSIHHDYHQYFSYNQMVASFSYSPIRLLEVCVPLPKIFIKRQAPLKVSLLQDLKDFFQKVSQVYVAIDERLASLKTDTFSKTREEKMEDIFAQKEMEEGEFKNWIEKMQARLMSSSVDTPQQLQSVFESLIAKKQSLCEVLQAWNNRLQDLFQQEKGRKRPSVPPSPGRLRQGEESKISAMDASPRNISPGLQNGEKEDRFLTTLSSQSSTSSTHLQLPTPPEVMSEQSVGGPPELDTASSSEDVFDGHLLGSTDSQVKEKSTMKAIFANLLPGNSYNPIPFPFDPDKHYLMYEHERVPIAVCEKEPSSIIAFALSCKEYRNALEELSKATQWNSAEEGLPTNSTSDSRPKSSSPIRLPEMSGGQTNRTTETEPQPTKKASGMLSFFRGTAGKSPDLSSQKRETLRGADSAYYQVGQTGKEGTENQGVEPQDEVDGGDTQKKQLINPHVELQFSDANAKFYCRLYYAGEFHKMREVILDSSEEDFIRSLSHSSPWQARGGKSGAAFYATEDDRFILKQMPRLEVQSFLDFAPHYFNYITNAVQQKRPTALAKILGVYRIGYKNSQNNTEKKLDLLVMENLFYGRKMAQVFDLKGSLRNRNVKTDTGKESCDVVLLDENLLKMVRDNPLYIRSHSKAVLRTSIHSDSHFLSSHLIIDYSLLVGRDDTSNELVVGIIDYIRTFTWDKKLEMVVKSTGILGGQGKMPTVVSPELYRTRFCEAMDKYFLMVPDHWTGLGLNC

Kd (PIKFYVE [1]): > 0.5 µM
IC50 (PIKFYVE [2]): 0.446 µM
SMILES: CCOC(=O)c1[nH]c2ccc(OC)cc2c1/C=C/C(=O)c1ccncc1 [2l, (E)-Ethyl 5-Methoxy-3-(3-oxo-3-(pyridin-4-yl)prop-1-en-1-yl)-[1H]-indole-2-carboxylate]
